According to ChEMBL document CHEMBL4028867, “Design, Synthesis, and Characterization of N-Oxide-Containing Heterocycles with in Vivo Sterilizing Antitubercular Activity” (J Med Chem, 2017):
Converted amounts (≈) assume the structure as drawn. The source made the active and inactive calls. The calls are words filed in the database; no cut-off is given here.

Columns and labels:
Mus musculus [1] = assay: Hepatotoxicity in BALB/c mouse assessed as change in alkaline phosphatase level in plasma at 200 mg/kg, po qd administered via gavage after 10 days; assay type: toxicity, organism-based; conditions: in vivo, 240 h
[2] = system: Mycobacterium tuberculosis; assay: Antitubercular activity against Mycobacterium tuberculosis H37Rv ATCC 27294 under acidic pH 6 condition; assay type: functional
[3] = Apparent permeability from apical to basolateral side in human Caco2 cells by LC-MS/MS analysis; assay type: ADME, cell-based; conditions: caco-2
Summary of the method: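 Caco-2 monolayer permeability measured in both directions (apical-to-basolateral and basolateral-to-apical); result given as apparent permeability coefficient Papp in cm/s.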

Mus musculus [4] = assay: Toxicity in BALB/c mouse assessed as change in kidney weight at 200 mg/kg, po qd administered via gavage after 10 days; assay type: organism-based; conditions: in vivo, 240 h
Summary of the method: (§1)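 Mice given one daily oral gavage dose of 200 mg/kg body weight for 10 days with daily behavioural monitoring (hippocratic screening); heart, lung, spleen, kidney and liver weights compared with controls by ANOVA and Dunnett's test, p < 0.05.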

[5] = Induction of nitric oxide release by Griess assay
Summary of the method: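 Griess assay: chemical detection of nitrite ions in solution as indicator of nitric oxide release.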

[6] = Fraction unbound in human plasma at 5 uM by LC-MS/MS analysis; assay type: ADME, cell-free
Cytochrome P450 2B6 = target: T1, Cytochrome P450 2B6 (Homo sapiens, UniProt P20813); assay: Inhibition of CYP2B6 in human liver microsomes in presence of NADPH by LC-MS/MS analysis; assay type: ADME
T1 sequence (P20813 whole entry): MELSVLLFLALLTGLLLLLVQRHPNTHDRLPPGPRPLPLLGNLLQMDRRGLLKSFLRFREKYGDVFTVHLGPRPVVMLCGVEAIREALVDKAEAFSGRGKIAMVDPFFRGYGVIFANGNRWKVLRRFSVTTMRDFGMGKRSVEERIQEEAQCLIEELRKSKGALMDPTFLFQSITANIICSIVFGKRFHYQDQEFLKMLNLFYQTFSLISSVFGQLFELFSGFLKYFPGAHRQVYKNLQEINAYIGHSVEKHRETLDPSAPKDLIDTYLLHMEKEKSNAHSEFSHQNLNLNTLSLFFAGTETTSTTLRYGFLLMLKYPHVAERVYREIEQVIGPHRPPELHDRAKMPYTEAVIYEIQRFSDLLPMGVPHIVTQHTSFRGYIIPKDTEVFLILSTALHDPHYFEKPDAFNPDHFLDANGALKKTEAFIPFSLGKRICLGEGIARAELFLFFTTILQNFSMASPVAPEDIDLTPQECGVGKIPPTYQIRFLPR

Cytochrome P450 2C8 = target: T2, Cytochrome P450 2C8 (Homo sapiens, UniProt P10632); assay: Inhibition of CYP2C8 in human liver microsomes in presence of NADPH by LC-MS/MS analysis; assay type: ADME
T2 sequence (P10632 whole entry): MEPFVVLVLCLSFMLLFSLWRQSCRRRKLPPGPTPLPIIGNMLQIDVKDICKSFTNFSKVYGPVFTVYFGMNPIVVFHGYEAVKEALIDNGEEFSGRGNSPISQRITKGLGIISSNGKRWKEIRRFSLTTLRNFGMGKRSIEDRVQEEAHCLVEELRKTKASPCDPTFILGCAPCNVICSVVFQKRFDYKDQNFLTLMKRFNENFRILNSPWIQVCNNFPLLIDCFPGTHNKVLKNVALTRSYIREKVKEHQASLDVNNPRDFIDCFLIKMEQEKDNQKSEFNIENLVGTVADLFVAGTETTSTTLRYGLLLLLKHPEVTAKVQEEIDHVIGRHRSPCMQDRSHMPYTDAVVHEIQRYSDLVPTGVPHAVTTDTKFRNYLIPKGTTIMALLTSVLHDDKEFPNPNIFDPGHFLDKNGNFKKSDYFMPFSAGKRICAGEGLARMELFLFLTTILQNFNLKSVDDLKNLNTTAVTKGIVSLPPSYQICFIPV

Candida albicans = assay: Antimicrobial activity against Candida albicans ATCC 10231 at 200 uM incubated for 48 hrs; assay type: functional
Escherichia coli = assay: Antimicrobial activity against Escherichia coli ATCC 25922 at 200 uM incubated for 16 hrs; assay type: functional
Cytochrome P450 3A4 = Cytochrome P450 3A4 (Homo sapiens, UniProt P08684); assay: Inhibition of CYP3A4 in human liver microsomes in presence of NADPH by LC-MS/MS analysis; assay type: ADME
Chain of Cytochrome P450 3A4 (P08684 whole entry): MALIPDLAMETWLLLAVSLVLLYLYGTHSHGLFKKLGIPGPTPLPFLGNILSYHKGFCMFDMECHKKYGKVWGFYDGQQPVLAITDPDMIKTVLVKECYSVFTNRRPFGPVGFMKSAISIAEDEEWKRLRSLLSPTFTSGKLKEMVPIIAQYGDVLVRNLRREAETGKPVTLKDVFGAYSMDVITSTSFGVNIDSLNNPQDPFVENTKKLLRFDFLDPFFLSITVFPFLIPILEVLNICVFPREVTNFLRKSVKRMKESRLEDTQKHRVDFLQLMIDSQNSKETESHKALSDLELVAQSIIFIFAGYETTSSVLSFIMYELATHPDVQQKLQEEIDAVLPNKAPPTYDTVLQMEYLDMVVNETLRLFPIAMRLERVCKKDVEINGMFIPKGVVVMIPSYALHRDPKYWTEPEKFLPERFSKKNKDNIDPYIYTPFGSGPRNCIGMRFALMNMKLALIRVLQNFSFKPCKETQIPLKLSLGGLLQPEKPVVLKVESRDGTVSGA

[7] = system: Mycobacterium tuberculosis; assay: Downregulation of htrA gene in Mycobacterium tuberculosis H37Rv at 2 times MIC90 after 4 hrs by microarray analysis; assay type: functional
Mus musculus [8] = assay: Toxicity in BALB/c mouse assessed as change in spleen weight at 200 mg/kg, po qd administered via gavage after 10 days; assay type: organism-based; conditions: in vivo, 240 h; summary of the method: as §1
[9] = system: Mycobacterium tuberculosis; assay: Bactericidal activity against Mycobacterium tuberculosis H37Rv ATCC 27294 assessed as colony forming units at 41.24 uM after 48 hrs by time kill analysis; assay type: functional
Summary of the method: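 Time–kill: H37Rv ATCC 27294 exposed to drug at 41.24 μM, alongside INH 0.72 μM, RMP 0.01 μM and MOX 0.88 μM; log10 CFU/mL followed over days. Counts are the mean of three independent assays, ± SD.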

[10] = system: Mycobacterium tuberculosis; assay: Up-regulation of heat shock protein genes in Mycobacterium tuberculosis H37Rv at 2 times MIC after 4 hrs by microarray analysis; assay type: functional
Mus musculus [11] = assay: Genotoxicity in Swiss mouse assessed as incidence of micronucleated peripheral blood reticulocytes at 50 to 500 mg/kg dosed via gavage by micronucleus assay; assay type: toxicity, organism-based; conditions: in vivo, po
Staphylococcus aureus = assay: Antimicrobial activity against Staphylococcus aureus ATCC 29213 at 200 uM incubated for 16 hrs; assay type: functional
[12] = system: Mycobacterium tuberculosis; assay: Down-regulation of HSP gene in Mycobacterium tuberculosis H37Rv at 2 times MIC90 after 4 hrs by microarray analysis; assay type: functional
Mus musculus [13] = assay: Toxicity in BALB/c mouse assessed as change in heart weight at 200 mg/kg, po qd administered via gavage after 10 days; assay type: organism-based; conditions: in vivo, 240 h; summary of the method: as §1
[14] = Stability of the compound in PBS assessed as parent compound remaining at pH 7.4 after 24 hrs by HPLC-UV analysis; assay type: physicochemical; conditions: read-out: Stability
[15] = Chemical stability in PBS at pH 5.5 assessed as drug degradation after 10 hrs by HPLC-UV analysis; assay type: physicochemical; conditions: read-out: Drug degradation
[16] = system: Mycobacterium tuberculosis; assay: Antitubercular activity against Mycobacterium tuberculosis Erdman infected in BALB/c mouse at 200 mg/kg, po qd dosed via gavage starting at 10 days post-infection and terminated at 29 day post-infection for 5 consecutive days each week and measured 3 day wash-out period at 31 day-postinfection; assay type: functional, organism-based
Summary of the method: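 Drug in cholesterol/phospholipid microemulsion was given by oral gavage (200 μL) once daily, 5 days/week, from day 10 to day 29 post-infection; n = 7/group. After a 3-day washout, lungs were homogenized in HBSS-Tween at day 31 and plated on Middlebrook 7H11 for CFU.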

[17] = system: Mycobacterium tuberculosis; assay: Growth inhibition of Mycobacterium tuberculosis H37Rv exposed to plasma from BALB/c mouse treated with 300 mg/kg, po administered through microemulsion vehicle as single oral dose per gavage after 1 hr by Resazurin microtiter assay; assay type: functional; conditions: read-out: GI
Summary of the method: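 The microemulsion was 10% cholesterol, 10% phosphatidylcholine/sodium oleate/polyoxyl 40 hydrogenated castor oil (3:6:8) and 80% phosphate buffer pH 7.4. Plasma taken at 0.3, 1, 2 or 4 h was tested by REMA for % Mtb growth inhibition, and plasma level was estimated against the in-vitro REMA MIC.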

In the case of `O=C(N/N=C/c1ccc2no[n+]([O-])c2c1)c1ccncc1`, the Activity (Mus musculus [1]) is reported as “Non-Toxic”, the MIC90 [2] is reported as 3.41 µM (≈ 0.966 µg/mL) and the Papp [3] is reported as 5.67 ×10⁻⁶ cm/s. The Activity (Mus musculus [4]) was “Non-Toxic”, the Activity [5] was “inactive” and the fraction unbound at 5 µM [6] was 0.465. For the same molecule, the IC50 (Cytochrome P450 2B6) was > 20 µM, the IC50 (Cytochrome P450 2C8) was > 20 µM and the Activity (Candida albicans) was “inactive”. The Activity (Escherichia coli) was “inactive”, the IC50 (Cytochrome P450 3A4) was > 20 µM and the Activity [7] was “Active”. The Activity (Mus musculus [8]) was “Non-Toxic”, the Activity [9] was 6.7 log10CFU/ml and the Activity [10] was “inactive”. The Activity (Mus musculus [11]) was “Non-Toxic”, the Activity (Staphylococcus aureus) was “inactive” and the Activity [12] was “Active”. The Activity (Mus musculus [13]) was “Non-Toxic”, the remaining at 24 h [14] was 75% and the degraded at 10 h [15] was 20%. The Activity [16] was “inactive” and the inhibition in vivo at 300 mg/kg [17] was 79%.
